Data: ChEMBL document CHEMBL1124758, “Renin inhibitory peptides. A beta-aspartyl residue as a replacement for the histidyl residue at the P-2 site” (J Med Chem, 1990)

Molecular target: T1, Renin (Homo sapiens, UniProt P00797)
T1 sequence (P00797 whole entry): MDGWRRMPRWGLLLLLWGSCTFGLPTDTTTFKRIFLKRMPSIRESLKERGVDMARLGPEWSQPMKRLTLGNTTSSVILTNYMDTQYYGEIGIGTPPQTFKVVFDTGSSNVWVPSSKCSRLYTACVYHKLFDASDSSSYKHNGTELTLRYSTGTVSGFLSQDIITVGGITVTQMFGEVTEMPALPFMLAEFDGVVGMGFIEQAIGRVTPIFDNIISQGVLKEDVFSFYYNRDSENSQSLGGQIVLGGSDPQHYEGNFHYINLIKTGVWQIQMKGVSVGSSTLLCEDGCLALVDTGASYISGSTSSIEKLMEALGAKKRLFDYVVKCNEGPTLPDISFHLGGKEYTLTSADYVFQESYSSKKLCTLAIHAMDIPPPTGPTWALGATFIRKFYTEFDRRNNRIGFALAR
Assay: Inhibition of human plasma renin at pH 6
Assay type: cell-free
In short: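 Human plasma incubated with phenylmethanesulfonyl fluoride and maleate buffer (pH 6.0) plus peptide in 1% Tween 80/water vehicle, 90 min at 37 °C, for angiotensin I generation. Angiotensin I measured by radioimmunoassay kit. Percent inhibition from plasma renin activity versus control tubes. IC50 estimated from semilog plot of three or four peptide concentrations.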

Structure (SMILES)	IC50 [nM]
CC[C@@H](C)[C@H](NC(=O)[C@@H](CC(O)[C@H](CC1CCCCC1)NC(=O)[C@@H](CC(=O)O)NC(=O)COc1ccccc1)C(C)C)C(=O)N(C)c1ccccn1 (some centres undefined)	0.34
CC[C@@H](C)[C@H](NC(=O)[C@@H](CC(O)[C@H](CC(C)C)NC(=O)[C@@H](CC(=O)O)NC(=O)COc1ccccc1)C(C)C)C(=O)N(C)c1ccccn1 (some centres undefined)	1.9
CC[C@@H](C)[C@H](NC(=O)[C@@H](CC(O)[C@H](CC(C)C)NC(=O)[C@H](Cc1c[nH]cn1)NC(=O)COc1ccccc1)C(C)C)C(=O)N(C)c1ccccn1 (some centres undefined)	8.5
CC[C@@H](C)[C@H](NC(=O)[C@@H](CC(O)[C@H](CC(C)C)NC(=O)C(C(=O)COc1ccccc1)C(O)C(=O)O)C(C)C)C(=O)N(C)c1ccccn1 (some centres undefined)	0.7
CC[C@@H](C)[C@H](NC(=O)[C@@H](CC(O)[C@H](CC(C)C)NC(=O)C(C(=O)Cc1ccccc1)C(O)C(=O)O)C(C)C)C(=O)N(C)c1ccccn1 (some centres undefined)	1.2
CC[C@@H](C)[C@H](NC(=O)[C@@H](CC(O)[C@H](CC1CCCCC1)NC(=O)[C@@H](CC(=O)O)NC(=O)Cc1ccccc1)C(C)C)C(=O)N(C)c1ccccn1 (some centres undefined)	2
CC[C@@H](C)[C@H](NC(=O)[C@@H](CC(O)[C@H](CC(C)C)NC(=O)[C@H](Cc1c[nH]cn1)NC(=O)Cc1ccccc1)C(C)C)C(=O)N(C)c1ccccn1 (some centres undefined)	220
CC[C@@H](C)[C@H](NC(=O)[C@@H](CC(O)[C@H](CC(C)C)NC(=O)[C@@H](CC(=O)O)NC(=O)Cc1ccccc1)C(C)C)C(=O)N(C)c1ccccn1 (some centres undefined)	3.5
CC[C@@H](C)CNC(=O)[C@@H](CC(O)[C@H](CC(C)C)NC(=O)[C@@H](CC(=O)O)NC(=O)COc1ccccc1)C(C)C (some centres undefined)	20
CC[C@@H](C)[C@H](NC(=O)[C@@H](CC(O)[C@H](CC(C)C)NC(=O)C(CC(=O)O)NC(=O)Cc1ccccc1)C(C)C)C(=O)N(C)c1ccccn1 (stereo in doubt)	17

The remaining lines, values ahead:

IC50 [nM]	Structure (SMILES)
2.2	CC[C@@H](C)CNC(=O)[C@@H](CC(O)[C@H](CC(C)C)NC(=O)C(C(=O)COc1ccccc1)C(O)C(=O)O)C(C)C (some centres undefined)
5.2	CC[C@@H](C)CNC(=O)[C@@H](NC(O)[C@@H](CC(=O)[C@H](CC(=O)O)NC(=O)COc1ccccc1)CC1CCCCC1)C(C)C (some centres undefined)
6	CC[C@@H](C)CNC(=O)[C@@H](CC(O)[C@H](CC(C)C)NC(=O)C(C(=O)Cc1ccccc1)C(O)C(=O)O)C(C)C (some centres undefined)
3.6	CC[C@@H](C)CNC(=O)[C@@H](CC(O)[C@H](CC1CCCCC1)NC(=O)C(C(=O)COc1ccccc1)C(O)C(=O)O)C(C)C (some centres undefined)
